Measured values taken from ChEMBL document CHEMBL2331324, “Synthesis and biological evaluation of guanidino analogues of roscovitine” (Eur J Med Chem, 2013).

Tests used:
[1] = molecular target: Serine/threonine-protein kinase pim-1 (Homo sapiens) (UniProt P11309); test: Inhibition of recombinant PIM1 (unknown origin) assessed as residual activity using [gamma-33P]ATP as substrate at 1 uM
Method in brief: (§1)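 Selectivity panel run under previously published conditions. Screened at 1 μM in duplicate. Reactions started with [γ-33P]ATP (800 cpm/pmol) at 5, 20 or 50 μM, chosen to be at or below each enzyme's ATP Km. Stopped with phosphoric acid, spotted onto P81 filters. Result expressed as residual kinase activity.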

[2] = molecular target: Serine/threonine-protein kinase OSR1 (Homo sapiens) (UniProt O95747); test: Inhibition of recombinant OSR1 (unknown origin) assessed as residual activity using [gamma-33P]ATP as substrate at 1 uM; method in brief: as §1
[3] = molecular target: Serine/threonine-protein kinase 26 (Homo sapiens) (UniProt Q9P289); test: Inhibition of recombinant MST4 (unknown origin) assessed as residual activity using [gamma-33P]ATP as substrate at 1 uM; method in brief: as §1
[4] = molecular target: Ribosomal protein S6 kinase alpha-5 (Homo sapiens) (UniProt O75582); test: Inhibition of recombinant MSK1 (unknown origin) assessed as residual activity using [gamma-33P]ATP as substrate at 1 uM; method in brief: as §1
[5] = molecular target: MAP kinase-interacting serine/threonine-protein kinase 1 (Homo sapiens) (UniProt Q9BUB5); test: Inhibition of recombinant MNK1 (unknown origin) assessed as residual activity using [gamma-33P]ATP as substrate at 1 uM; method in brief: as §1
[6] = molecular target: Mitogen-activated protein kinase kinase kinase 9 (Homo sapiens) (UniProt P80192); test: Inhibition of recombinant MLK1 (unknown origin) assessed as residual activity using [gamma-33P]ATP as substrate at 1 uM; method in brief: as §1
[7] = molecular target: Mitogen-activated protein kinase kinase kinase 1 (Homo sapiens) (UniProt Q13233); test: Inhibition of recombinant MEKK1 (unknown origin) assessed as residual activity using [gamma-33P]ATP as substrate at 1 uM; method in brief: as §1
[8] = molecular target: Maternal embryonic leucine zipper kinase (Homo sapiens) (UniProt Q14680); test: Inhibition of recombinant MELK (unknown origin) assessed as residual activity using [gamma-33P]ATP as substrate at 1 uM; method in brief: as §1
[9] = molecular target: Serine/threonine-protein kinase MARK2 (Homo sapiens) (UniProt Q7KZI7); test: Inhibition of recombinant MARK2 (unknown origin) assessed as residual activity using [gamma-33P]ATP as substrate at 1 uM; method in brief: as §1
[10] = molecular target: Tyrosine-protein kinase JAK2 (Homo sapiens) (UniProt O60674); test: Inhibition of recombinant JAK2 (unknown origin) assessed as residual activity using [gamma-33P]ATP as substrate at 1 uM
Method in brief: (§2)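 Recombinant kinase panel screened at 1 µM in duplicate. Reactions started with [γ-33P]ATP (800 cpm/pmol) at 5, 20 or 50 µM, chosen to sit at or below each enzyme's ATP Km. Stopped with phosphoric acid and spotted onto P81 filters. Result given as residual kinase activity.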

[11] = molecular target: Interleukin-1 receptor-associated kinase 4 (Homo sapiens) (UniProt Q9NWZ3); test: Inhibition of recombinant IRAK4 (unknown origin) assessed as residual activity using [gamma-33P]ATP as substrate at 1 uM; method in brief: as §2
[12] = molecular target: Mitogen-activated protein kinase 15 (Homo sapiens) (UniProt Q8TD08); test: Inhibition of recombinant ERK8 (unknown origin) assessed as residual activity using [gamma-33P]ATP as substrate at 1 uM; method in brief: as §2
[13] = molecular target: Mitogen-activated protein kinase 1 (Homo sapiens) (UniProt P28482); test: Inhibition of recombinant ERK2 (unknown origin) assessed as residual activity using [gamma-33P]ATP as substrate at 1 uM; method in brief: as §2
[14] = molecular target: Misshapen-like kinase 1 (Homo sapiens) (UniProt Q8N4C8); test: Inhibition of recombinant MINK1 (unknown origin) assessed as residual activity using [gamma-33P]ATP as substrate at 1 uM; method in brief: as §1
[15] = molecular target: Tyrosine-protein kinase Yes (Homo sapiens) (UniProt P07947); test: Inhibition of recombinant YES1 (unknown origin) assessed as residual activity using [gamma-33P]ATP as substrate at 1 uM
Method in brief: (§3)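 Kinase panel screen with each compound at 1 µM, in duplicate. Reactions were started with [γ-33P]ATP (800 cpm/pmol) at 5, 20 or 50 µM, chosen per enzyme to be at or below its ATP Km. Reactions were stopped with phosphoric acid and spotted onto P81 filters. Results are given as residual kinase activity.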

[16] = molecular target: Angiopoietin-1 receptor (Homo sapiens) (UniProt Q02763); test: Inhibition of recombinant TIE2 (unknown origin) assessed as residual activity using [gamma-33P]ATP as substrate at 1 uM; method in brief: as §3
[17] = molecular target: Mitogen-activated protein kinase kinase kinase 7 (Homo sapiens) (UniProt O43318); test: Inhibition of recombinant TAK1 (unknown origin) assessed as residual activity using [gamma-33P]ATP as substrate at 1 uM; method in brief: as §3
[18] = molecular target: Serine/threonine-protein kinase D1 (Homo sapiens) (UniProt Q15139); test: Inhibition of recombinant PKD1 (unknown origin) assessed as residual activity using [gamma-33P]ATP as substrate at 1 uM; method in brief: as §1
[19] = molecular target: Protein kinase C gamma type (Homo sapiens) (UniProt P05129); test: Inhibition of recombinant PKCgamma (unknown origin) assessed as residual activity using [gamma-33P]ATP as substrate at 1 uM; method in brief: as §1
[20] = molecular target: RAC-beta serine/threonine-protein kinase (Homo sapiens) (UniProt P31751); test: Inhibition of recombinant PKB beta (unknown origin) assessed as residual activity using [gamma-33P]ATP as substrate at 1 uM; method in brief: as §1
[21] = molecular target: Serine/threonine-protein kinase pim-3 (Homo sapiens) (UniProt Q86V86); test: Inhibition of recombinant PIM3 (unknown origin) assessed as residual activity using [gamma-33P]ATP as substrate at 1 uM; method in brief: as §1
[22] = molecular target: Serine/threonine-protein kinase pim-2 (Homo sapiens) (UniProt Q9P1W9); test: Inhibition of recombinant PIM2 (unknown origin) assessed as residual activity using [gamma-33P]ATP as substrate at 1 uM; method in brief: as §1
[23] = molecular target: Eukaryotic translation initiation factor 2-alpha kinase 3 (Homo sapiens) (UniProt Q9NZJ5); test: Inhibition of recombinant EIF2AK3 (unknown origin) assessed as residual activity using [gamma-33P]ATP as substrate at 1 uM; method in brief: as §2
[24] = molecular target: Dual specificity protein kinase CLK2 (Homo sapiens) (UniProt P49760); test: Inhibition of recombinant CLK2 (unknown origin) assessed as residual activity using [gamma-33P]ATP as substrate at 1 uM; method in brief: as §2
[25] = molecular target: Aurora kinase A (Homo sapiens) (UniProt O14965); test: Inhibition of recombinant AURA (unknown origin) assessed as residual activity using [gamma-33P]ATP as substrate at 1 uM; method in brief: as §2
[26] = molecular target: Cyclin-dependent kinase 1/cyclin B1 (Homo sapiens, UniProt P06493); test: Inhibition of recombinant CDK1/cyclin B (unknown origin) using histone H1 as substrate in presence of [gamma-33P]ATP; format: protein-complex assay
[27] = molecular target: Serine/threonine-protein kinase PAK 5 (Homo sapiens) (UniProt Q9P286); test: Inhibition of recombinant PAK5 (unknown origin) assessed as residual activity using [gamma-33P]ATP as substrate at 1 uM

Sequence of Maternal embryonic leucine zipper kinase (Homo sapiens) (Q14680 whole entry, looked up): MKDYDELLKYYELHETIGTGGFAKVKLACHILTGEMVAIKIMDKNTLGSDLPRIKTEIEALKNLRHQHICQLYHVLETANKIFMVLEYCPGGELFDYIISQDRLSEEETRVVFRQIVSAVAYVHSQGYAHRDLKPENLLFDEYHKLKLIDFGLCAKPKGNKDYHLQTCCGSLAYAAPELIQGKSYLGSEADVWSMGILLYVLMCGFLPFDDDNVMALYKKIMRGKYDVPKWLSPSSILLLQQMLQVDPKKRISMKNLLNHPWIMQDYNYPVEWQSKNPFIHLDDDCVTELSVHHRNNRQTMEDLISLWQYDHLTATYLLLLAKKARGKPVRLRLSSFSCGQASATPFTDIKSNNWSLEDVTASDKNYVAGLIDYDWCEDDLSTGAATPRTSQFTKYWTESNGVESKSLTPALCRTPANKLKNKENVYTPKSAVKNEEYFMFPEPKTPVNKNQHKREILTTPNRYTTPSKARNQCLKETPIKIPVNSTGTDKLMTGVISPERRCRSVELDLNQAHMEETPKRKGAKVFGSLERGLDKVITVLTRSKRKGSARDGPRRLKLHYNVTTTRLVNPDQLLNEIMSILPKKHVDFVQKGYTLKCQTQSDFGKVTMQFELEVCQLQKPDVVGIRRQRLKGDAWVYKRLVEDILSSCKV
Sequence of Cyclin-dependent kinase 1/cyclin B1 (P06493 whole entry): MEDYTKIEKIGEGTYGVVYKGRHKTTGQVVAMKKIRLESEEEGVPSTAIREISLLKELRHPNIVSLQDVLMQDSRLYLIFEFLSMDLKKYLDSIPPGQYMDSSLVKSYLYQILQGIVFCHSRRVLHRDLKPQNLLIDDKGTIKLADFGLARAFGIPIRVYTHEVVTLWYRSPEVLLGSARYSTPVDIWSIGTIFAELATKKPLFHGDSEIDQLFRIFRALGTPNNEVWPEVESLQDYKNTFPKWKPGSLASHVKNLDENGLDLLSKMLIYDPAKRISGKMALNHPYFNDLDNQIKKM
Sequence of Cyclin-dependent kinase 1/cyclin B1 (P14635 whole entry, further chain): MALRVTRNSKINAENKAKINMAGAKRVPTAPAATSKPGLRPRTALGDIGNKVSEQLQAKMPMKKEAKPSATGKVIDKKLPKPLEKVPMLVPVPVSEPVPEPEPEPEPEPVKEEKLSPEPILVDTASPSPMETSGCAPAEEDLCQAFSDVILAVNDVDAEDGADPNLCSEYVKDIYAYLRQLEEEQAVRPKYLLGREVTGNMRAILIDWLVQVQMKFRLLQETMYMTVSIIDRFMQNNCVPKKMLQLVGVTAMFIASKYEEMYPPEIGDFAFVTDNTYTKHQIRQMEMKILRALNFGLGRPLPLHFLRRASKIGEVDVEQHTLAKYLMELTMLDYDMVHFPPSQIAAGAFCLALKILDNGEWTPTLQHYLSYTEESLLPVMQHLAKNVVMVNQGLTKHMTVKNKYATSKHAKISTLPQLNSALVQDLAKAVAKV
Sequence of Dual specificity protein kinase CLK2 (Homo sapiens) (P49760 whole entry, looked up): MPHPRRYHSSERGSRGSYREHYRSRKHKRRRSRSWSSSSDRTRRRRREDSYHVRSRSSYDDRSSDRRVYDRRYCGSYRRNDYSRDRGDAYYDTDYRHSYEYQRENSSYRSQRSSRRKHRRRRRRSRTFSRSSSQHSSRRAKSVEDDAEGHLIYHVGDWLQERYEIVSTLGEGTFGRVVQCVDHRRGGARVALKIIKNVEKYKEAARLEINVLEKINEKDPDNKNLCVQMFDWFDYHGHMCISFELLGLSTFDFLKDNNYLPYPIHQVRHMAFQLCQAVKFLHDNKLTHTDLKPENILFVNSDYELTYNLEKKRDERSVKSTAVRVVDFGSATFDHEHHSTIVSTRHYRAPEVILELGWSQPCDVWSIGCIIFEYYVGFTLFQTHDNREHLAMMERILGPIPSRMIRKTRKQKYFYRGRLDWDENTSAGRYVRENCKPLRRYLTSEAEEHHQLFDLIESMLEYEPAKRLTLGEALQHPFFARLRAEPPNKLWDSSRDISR
Sequence of Tyrosine-protein kinase JAK2 (Homo sapiens) (O60674 whole entry): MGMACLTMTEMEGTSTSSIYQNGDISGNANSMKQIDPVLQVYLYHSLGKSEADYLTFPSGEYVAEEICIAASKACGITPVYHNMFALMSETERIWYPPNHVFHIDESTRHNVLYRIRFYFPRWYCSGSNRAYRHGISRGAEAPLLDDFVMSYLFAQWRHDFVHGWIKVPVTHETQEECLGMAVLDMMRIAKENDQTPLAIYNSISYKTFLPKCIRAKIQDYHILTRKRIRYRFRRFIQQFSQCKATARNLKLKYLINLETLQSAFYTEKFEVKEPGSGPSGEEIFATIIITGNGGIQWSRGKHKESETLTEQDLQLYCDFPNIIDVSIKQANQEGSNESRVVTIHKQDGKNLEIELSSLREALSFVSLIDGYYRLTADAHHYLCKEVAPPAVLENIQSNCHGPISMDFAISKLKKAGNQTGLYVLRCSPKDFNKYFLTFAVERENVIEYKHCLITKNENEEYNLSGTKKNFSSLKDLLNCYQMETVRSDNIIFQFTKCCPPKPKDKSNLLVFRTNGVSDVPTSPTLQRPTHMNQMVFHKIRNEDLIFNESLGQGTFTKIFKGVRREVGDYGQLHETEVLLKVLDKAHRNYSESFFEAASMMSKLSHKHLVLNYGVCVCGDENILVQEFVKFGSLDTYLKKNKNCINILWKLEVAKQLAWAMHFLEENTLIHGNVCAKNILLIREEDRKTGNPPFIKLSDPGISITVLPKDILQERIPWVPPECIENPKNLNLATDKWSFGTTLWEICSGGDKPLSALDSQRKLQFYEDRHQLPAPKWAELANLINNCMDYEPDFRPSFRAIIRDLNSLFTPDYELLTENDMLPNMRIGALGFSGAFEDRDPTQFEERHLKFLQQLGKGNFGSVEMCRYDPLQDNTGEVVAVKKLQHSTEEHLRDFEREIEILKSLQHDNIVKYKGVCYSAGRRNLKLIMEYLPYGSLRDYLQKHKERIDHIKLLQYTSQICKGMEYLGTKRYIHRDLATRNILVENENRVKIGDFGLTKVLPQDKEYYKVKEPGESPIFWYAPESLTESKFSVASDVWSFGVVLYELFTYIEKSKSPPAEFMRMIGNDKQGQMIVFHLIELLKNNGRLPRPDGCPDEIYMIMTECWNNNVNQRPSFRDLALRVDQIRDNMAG
Sequence of Ribosomal protein S6 kinase alpha-5 (Homo sapiens) (O75582 whole entry, looked up): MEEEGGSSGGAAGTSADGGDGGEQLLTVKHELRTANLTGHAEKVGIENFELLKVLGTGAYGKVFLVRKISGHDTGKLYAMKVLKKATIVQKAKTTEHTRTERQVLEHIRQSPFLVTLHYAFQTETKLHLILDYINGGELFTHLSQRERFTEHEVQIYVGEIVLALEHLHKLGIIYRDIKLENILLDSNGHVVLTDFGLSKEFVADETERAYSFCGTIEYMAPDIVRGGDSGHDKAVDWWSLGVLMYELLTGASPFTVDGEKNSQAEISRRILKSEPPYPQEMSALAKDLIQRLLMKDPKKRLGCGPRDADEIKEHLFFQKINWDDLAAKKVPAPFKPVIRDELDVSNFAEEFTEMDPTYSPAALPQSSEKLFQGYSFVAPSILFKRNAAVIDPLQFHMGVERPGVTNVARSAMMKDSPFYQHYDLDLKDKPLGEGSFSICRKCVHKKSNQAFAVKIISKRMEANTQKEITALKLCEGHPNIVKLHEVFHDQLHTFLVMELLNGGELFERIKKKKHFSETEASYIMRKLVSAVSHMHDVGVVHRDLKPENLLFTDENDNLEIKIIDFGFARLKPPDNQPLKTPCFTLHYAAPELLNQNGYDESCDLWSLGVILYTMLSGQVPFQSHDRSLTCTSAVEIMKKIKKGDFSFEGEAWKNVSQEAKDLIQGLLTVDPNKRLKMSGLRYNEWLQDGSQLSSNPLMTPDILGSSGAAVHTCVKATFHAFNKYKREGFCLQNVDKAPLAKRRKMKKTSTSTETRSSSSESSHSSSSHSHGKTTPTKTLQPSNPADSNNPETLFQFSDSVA
Sequence of Mitogen-activated protein kinase 1 (Homo sapiens) (P28482 whole entry): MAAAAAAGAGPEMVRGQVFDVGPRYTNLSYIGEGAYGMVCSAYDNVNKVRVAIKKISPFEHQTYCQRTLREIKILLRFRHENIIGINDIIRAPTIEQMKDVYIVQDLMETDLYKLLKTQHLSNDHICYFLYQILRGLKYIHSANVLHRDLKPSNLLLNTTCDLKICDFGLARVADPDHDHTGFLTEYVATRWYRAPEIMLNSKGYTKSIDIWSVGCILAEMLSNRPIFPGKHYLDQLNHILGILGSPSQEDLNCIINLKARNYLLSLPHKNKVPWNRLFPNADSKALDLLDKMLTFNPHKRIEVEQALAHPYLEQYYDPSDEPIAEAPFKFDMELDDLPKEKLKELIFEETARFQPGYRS
Sequence of Interleukin-1 receptor-associated kinase 4 (Homo sapiens) (Q9NWZ3 whole entry): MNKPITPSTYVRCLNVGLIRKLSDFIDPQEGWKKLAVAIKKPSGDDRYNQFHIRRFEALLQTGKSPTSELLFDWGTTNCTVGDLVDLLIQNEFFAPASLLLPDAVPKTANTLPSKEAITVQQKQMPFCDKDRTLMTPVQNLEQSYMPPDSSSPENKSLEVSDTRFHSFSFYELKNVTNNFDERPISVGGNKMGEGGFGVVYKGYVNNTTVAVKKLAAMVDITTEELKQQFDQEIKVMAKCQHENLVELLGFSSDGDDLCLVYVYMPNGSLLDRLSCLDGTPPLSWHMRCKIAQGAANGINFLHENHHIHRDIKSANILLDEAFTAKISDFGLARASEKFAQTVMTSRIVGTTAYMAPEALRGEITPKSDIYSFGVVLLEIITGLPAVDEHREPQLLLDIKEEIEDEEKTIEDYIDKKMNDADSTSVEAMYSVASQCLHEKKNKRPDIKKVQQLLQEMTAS

Activity [1] [%]	Activity [2] [%]	Activity [3] [%]	Activity [4] [%]	Activity [5] [%]	Activity [6] [%]	Activity [7] [%]	Activity [8] [%]	Activity [9] [%]	Activity [10] [%]	Activity [11] [%]	Activity [13] [%]	Activity [14] [%]	Activity [15] [%]	Activity [16] [%]	Activity [17] [%]	Activity [18] [%]	Activity [19] [%]	Activity [20] [%]	Structure (SMILES)	Activity [12] [%]	also measured
85	16	42	46	173	25	91	27	45	16	21	32	64	13	39	7	17	73	111	CC[C@H](CO)Nc1nc(NC(=N)N)c2ncn(C(C)C)c2n1	16	Activity [21]: 64%; Activity [22]: 88%; Activity [23]: 17%; Activity [24]: 4%; Activity [25]: 39%; IC50 [26]: 2100 nM; Activity [27]: 18%
71	16	40	38	178	31	96	19	62	16	11	15	75	11	40	13	18	61	103	CC[C@@H](CO)Nc1nc(NC(=N)N)c2ncn(C(C)C)c2n1	18	Activity [21]: 44%; Activity [22]: 91%; Activity [23]: 11%; Activity [24]: 4%; Activity [25]: 30%; IC50 [26]: 900 nM; Activity [27]: 15%
